Data as given in ChEMBL document CHEMBL4387788, “Brominated Azaphilones from the Sponge-Associated Fungus Penicillium canescens Strain 4.14.6a” (J Nat Prod, 2019).

Columns and labels:
[1] = system: L5178Y; experiment: Cytotoxicity against mouse L5178Y cells assessed as reduction in cell viability incubated for 72 hrs by MTT assay; assay type: functional, cell-based
Outline: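 MTT assay on L5178Y mouse lymphoma cells. Kahalalide F was the positive control; 0.1% ethylene glycol monomethyl ether in DMSO was the negative control.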

[2] = system: A2780; experiment: Cytotoxicity against human A2780 cells assessed as reduction in cell viability incubated for 72 hrs by MTT assay; assay type: functional, cell-based; conditions: A2780, 72 h
Outline: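 A2780 human ovarian cancer cells were seeded at 9500 cells/well and, after 24 h, exposed to 3.6-fold serial dilutions of compound for 72 h. MTT (5 mg/mL in PBS) was added, and the formazan was dissolved in DMSO. Absorbance was read at 544 and 690 nm. Cisplatin was the positive control and 0.9% sodium chloride the negative control.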

SMILES: COc1cc(O)c2c(=O)c3c(C)cc(O)cc3oc2c1
- IC50 [1]: > 10 µM
- IC50 [2]: > 10 µM

SMILES: COC1=CC(=O)C[C@@H](C)[C@]12Oc1cc(OC)cc(OC)c1C2=O
- IC50 [1]: > 10 µM
- IC50 [2]: > 10 µM

SMILES: COc1cc(O)c(C(=O)c2c(C)cc(O)cc2OC)c(O)c1
- IC50 [1]: > 10 µM
- IC50 [2]: > 10 µM

SMILES: COc1cc(O)c(C(=O)c2c(C)cc(O)cc2OC)c(O)c1Cl
- IC50 [1]: > 10 µM
- IC50 [2]: > 10 µM

SMILES: COC(=O)Cc1cc(OC)cc(O)c1C(C)=O
- IC50 [1]: > 10 µM
- IC50 [2]: > 10 µM

SMILES: COC(=O)c1c(O)cc(OC)c(Cl)c1Oc1c(C)cc(O)cc1OC
- IC50 [1]: > 10 µM
- IC50 [2]: > 10 µM

SMILES: COc1cc(O)cc(C)c1C(=O)c1c(O)c(Cl)c(OC)c(Cl)c1O
- IC50 [1]: > 10 µM
- IC50 [2]: > 10 µM

SMILES: COc1cc(C[C@]23COC(/C=C/C=C/C=C/C(=O)O)=CC2=C(Br)C(=O)[C@](C)(OC(=O)C[C@H](O)C[C@@H](C)O)C3=O)c(C(C)=O)c(O)c1O
- IC50 [1]: 13.9 µM
- IC50 [2]: 37 µM

SMILES: COC(=O)Cc1cc(O)cc(O)c1C(C)=O
- IC50 [1]: > 10 µM
- IC50 [2]: > 10 µM

SMILES: COC(=O)c1c(O)cc(OC)c(Cl)c1Oc1c(C)cc(OC)cc1OC
- IC50 [1]: > 10 µM
- IC50 [2]: > 10 µM

SMILES: COc1cc(C[C@]23COC(/C=C/C=C/C=C/C(=O)O)=CC2=C(Br)C(=O)[C@@](C)(OC(=O)C[C@H](O)C[C@@H](C)O)C3=O)c(C(C)=O)c(O)c1O
- IC50 [1]: 8.9 µM
- IC50 [2]: 2.7 µM

SMILES: COC(=O)[C@@]12C(O)=C(C)C(=O)[C@]1(C)C(C)=C[C@H]1[C@]34CC[C@H](OC(C)=O)C(C)(C)[C@H]3[C@H](C[C@@]12C)OC4=O
- IC50 [1]: > 10 µM
- IC50 [2]: > 10 µM

SMILES: CC1(C)C=Cc2cc3c(cc2O1)c(C[C@@H]1NC(=O)C2=CCCN2C1=O)c1n3C=CC1(C)C
- IC50 [1]: > 10 µM
- IC50 [2]: > 10 µM

SMILES: C/C=C1\NC(=O)[C@H](Cc2ccccc2)NC(=O)[C@@H](C(C)C)NC(=O)[C@@H]([C@@H](C)CC)NC(=O)[C@H](NC(=O)[C@H](NC(=O)[C@H](CCCN)NC(=O)[C@H]2CCCN2C(=O)[C@H](NC(=O)[C@@H](NC(=O)[C@@H](NC(=O)[C@H](NC(=O)CCCC(C)C)C(C)C)[C@@H](C)O)C(C)C)C(C)C)[C@@H](C)CC)[C@@H](C)OC(=O)[C@H](C(C)C)NC1=O
- IC50 [1]: 4.3 µM

SMILES: COC1=CC(=O)C[C@@H](C)[C@]12Oc1c(Cl)c(OC)cc(OC)c1C2=O [GRISEOFULVIN]
- IC50 [1]: > 10 µM
- IC50 [2]: > 10 µM

SMILES: Cc1cc(O)cc2oc3cc(O)cc(O)c3c(=O)c12 [NORLICHEXANTHONE]
- IC50 [1]: > 10 µM
- IC50 [2]: > 10 µM

SMILES: C=C(C)C1(O)OC(=O)C=C1OC (stereo not drawn) [PENICILLIC ACID]
- IC50 [1]: 8.9 µM
- IC50 [2]: > 10 µM
